# ChEMBL document CHEMBL5724801, “EUbOPEN Chemogenomics Library - Multiplex” (2024)
# Values joined by “and” are separate entries in the source; they are usually repeats but may differ in a detail not shown here. Equal entries are not always repeated.
# Tested on: HEK-293T
# Test: Multiplex assay against HEK293T
# Type: toxicity, cell-based
# Conditions: human
# Summary of the method: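 Live cells were stained at seeding with Hoechst33342, BioTracker Green Microtubule Cytoskeleton Dye, MitoTracker Red and Annexin V Alexa Fluor 680, then imaged on a CQ1 microscope at 37°C and 5% CO2 after compound addition. CellPathfinder machine-learning gating split cells into Hoechst high-intensity objects or normal cells. Normal cells were split into healthy, pyknosed or fragmented nuclei, and pyknosed cells into mitotic or apoptotic. Tubulin, mitochondrial-mass and membrane-permeability phenotypes are per cents of healthy-nucleus cells.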
# [1] = 12 h, 1 µM, compound concentration 1 uM
# [2] = 12 h, 10 µM, compound concentration 10 uM
# [3] = 24 h, 1 µM, compound concentration 1 uM
# [4] = 24 h, 10 µM, compound concentration 10 uM
# [5] = 48 h, 1 µM, compound concentration 1 uM
# [6] = 48 h, 10 µM, compound concentration 10 uM
smiles,measurement,setting,value
Br.CS(=O)(=O)Nc1c(O)ccc2c1CCCC2C1=NCCN1 (stereo not drawn),Population Apoptotic (%),[1],40% and 43%
same,Population Fragmented Nuclei (%),[1],7% and 5%
same,Population Healthy Nuclei (%),[1],80% and 81%
same,Population Hoechst High Intensity Objects (%),[1],5% and 8%
same,Population Membrane Permeable-Phenotype (%),[1],0%
same,Population Mitochondria Different-Phenotype (%),[1],45% and 52%
same,Population Mitotic Cells (%),[1],59% and 56%
same,Population Normal (%),[1],94% and 91%
same,Population Pyknosed Nuclei (%),[1],12%
same,Population Tubulin-Different-Phenotype (%),[1],26% and 18%
same,Total Cell Count,[1],407 and 334
same,Population Apoptotic (%),[2],48% and 55%
same,Population Fragmented Nuclei (%),[2],8% and 6%
same,Population Healthy Nuclei (%),[2],76% and 79%
same,Population Hoechst High Intensity Objects (%),[2],12% and 14%
same,Population Membrane Permeable-Phenotype (%),[2],0%
same,Population Mitochondria Different-Phenotype (%),[2],60% and 67%
same,Population Mitotic Cells (%),[2],52% and 44%
same,Population Normal (%),[2],87% and 85%
same,Population Pyknosed Nuclei (%),[2],14%
same,Population Tubulin-Different-Phenotype (%),[2],33% and 26%
same,Total Cell Count,[2],381 and 292
same,Population Apoptotic (%),[3],38% and 55%
same,Population Fragmented Nuclei (%),[3],10% and 6%
same,Population Healthy Nuclei (%),[3],79% and 80%
same,Population Hoechst High Intensity Objects (%),[3],5% and 8%
same,Population Membrane Permeable-Phenotype (%),[3],1% and 0%
same,Population Mitochondria Different-Phenotype (%),[3],34% and 41%
same,Population Mitotic Cells (%),[3],61% and 44%
same,Population Normal (%),[3],94% and 91%
same,Population Pyknosed Nuclei (%),[3],10% and 13%
same,Population Tubulin-Different-Phenotype (%),[3],21% and 17%
same,Total Cell Count,[3],549 and 387
same,Population Apoptotic (%),[4],30% and 34%
same,Population Fragmented Nuclei (%),[4],11%
same,Population Healthy Nuclei (%),[4],75% and 77%
same,Population Hoechst High Intensity Objects (%),[4],6% and 11%
same,Population Membrane Permeable-Phenotype (%),[4],0%
same,Population Mitochondria Different-Phenotype (%),[4],40% and 46%
same,Population Mitotic Cells (%),[4],69% and 65%
same,Population Normal (%),[4],93% and 88%
same,Population Pyknosed Nuclei (%),[4],12% and 10%
same,Population Tubulin-Different-Phenotype (%),[4],23% and 21%
same,Total Cell Count,[4],451 and 377
same,Population Apoptotic (%),[5],12% and 29%
same,Population Fragmented Nuclei (%),[5],14% and 11%
same,Population Healthy Nuclei (%),[5],78%
same,Population Hoechst High Intensity Objects (%),[5],4% and 6%
same,Population Membrane Permeable-Phenotype (%),[5],0%
same,Population Mitochondria Different-Phenotype (%),[5],20% and 22%
same,Population Mitotic Cells (%),[5],87% and 70%
same,Population Normal (%),[5],95% and 93%
same,Population Pyknosed Nuclei (%),[5],7% and 9%
same,Population Tubulin-Different-Phenotype (%),[5],14% and 12%
same,Total Cell Count,[5],859 and 532
same,Population Apoptotic (%),[6],34% and 48%
same,Population Fragmented Nuclei (%),[6],16% and 14%
same,Population Healthy Nuclei (%),[6],76% and 79%
same,Population Hoechst High Intensity Objects (%),[6],4%
same,Population Membrane Permeable-Phenotype (%),[6],1% and 0%
same,Population Mitochondria Different-Phenotype (%),[6],22% and 27%
same,Population Mitotic Cells (%),[6],65% and 51%
same,Population Normal (%),[6],95%
same,Population Pyknosed Nuclei (%),[6],6% and 5%
same,Population Tubulin-Different-Phenotype (%),[6],12% and 11%
same,Total Cell Count,[6],671 and 584
CN(C)c1ccnc2sc3c(=O)n(N4CCCCCC4)cnc3c12,Population Apoptotic (%),[1],45% and 51%
same,Population Fragmented Nuclei (%),[1],9% and 5%
same,Population Healthy Nuclei (%),[1],76% and 82%
same,Population Hoechst High Intensity Objects (%),[1],4% and 8%
same,Population Membrane Permeable-Phenotype (%),[1],1% and 0%
same,Population Mitochondria Different-Phenotype (%),[1],50% and 67%
same,Population Mitotic Cells (%),[1],54% and 48%
same,Population Normal (%),[1],95% and 91%
same,Population Pyknosed Nuclei (%),[1],13% and 12%
same,Population Tubulin-Different-Phenotype (%),[1],43% and 25%
same,Total Cell Count,[1],360 and 335
same,Population Apoptotic (%),[2],36% and 59%
same,Population Fragmented Nuclei (%),[2],4% and 9%
same,Population Healthy Nuclei (%),[2],81% and 72%
same,Population Hoechst High Intensity Objects (%),[2],10% and 13%
same,Population Membrane Permeable-Phenotype (%),[2],0%
same,Population Mitochondria Different-Phenotype (%),[2],78% and 76%
same,Population Mitotic Cells (%),[2],63% and 40%
same,Population Normal (%),[2],89% and 86%
same,Population Pyknosed Nuclei (%),[2],14% and 17%
same,Population Tubulin-Different-Phenotype (%),[2],79% and 59%
same,Total Cell Count,[2],387 and 308
same,Population Apoptotic (%),[3],30% and 25%
same,Population Fragmented Nuclei (%),[3],10% and 7%
same,Population Healthy Nuclei (%),[3],76% and 84%
same,Population Hoechst High Intensity Objects (%),[3],4% and 5%
same,Population Membrane Permeable-Phenotype (%),[3],1% and 0%
same,Population Mitochondria Different-Phenotype (%),[3],27% and 51%
same,Population Mitotic Cells (%),[3],70% and 74%
same,Population Normal (%),[3],95% and 94%
same,Population Pyknosed Nuclei (%),[3],12% and 7%
same,Population Tubulin-Different-Phenotype (%),[3],24% and 22%
same,Total Cell Count,[3],510 and 470
same,Population Apoptotic (%),[4],42% and 66%
same,Population Fragmented Nuclei (%),[4],7% and 10%
same,Population Healthy Nuclei (%),[4],76% and 74%
same,Population Hoechst High Intensity Objects (%),[4],8% and 13%
same,Population Membrane Permeable-Phenotype (%),[4],0%
same,Population Mitochondria Different-Phenotype (%),[4],80% and 75%
same,Population Mitotic Cells (%),[4],57% and 33%
same,Population Normal (%),[4],91% and 86%
same,Population Pyknosed Nuclei (%),[4],16% and 15%
same,Population Tubulin-Different-Phenotype (%),[4],71% and 53%
same,Total Cell Count,[4],428 and 359
same,Population Apoptotic (%),[5],27% and 20%
same,Population Fragmented Nuclei (%),[5],13% and 11%
same,Population Healthy Nuclei (%),[5],78% and 82%
same,Population Hoechst High Intensity Objects (%),[5],2% and 3%
same,Population Membrane Permeable-Phenotype (%),[5],0% and 2%
same,Population Mitochondria Different-Phenotype (%),[5],23% and 31%
same,Population Mitotic Cells (%),[5],72% and 80%
same,Population Normal (%),[5],97% and 96%
same,Population Pyknosed Nuclei (%),[5],7% and 6%
same,Population Tubulin-Different-Phenotype (%),[5],14% and 15%
same,Total Cell Count,[5],721 and 663
same,Population Apoptotic (%),[6],70% and 57%
same,Population Fragmented Nuclei (%),[6],15% and 11%
same,Population Healthy Nuclei (%),[6],72% and 75%
same,Population Hoechst High Intensity Objects (%),[6],8% and 6%
same,Population Membrane Permeable-Phenotype (%),[6],0%
same,Population Mitochondria Different-Phenotype (%),[6],66% and 63%
same,Population Mitotic Cells (%),[6],29% and 42%
same,Population Normal (%),[6],91% and 93%
same,Population Pyknosed Nuclei (%),[6],12%
same,Population Tubulin-Different-Phenotype (%),[6],54% and 45%
same,Total Cell Count,[6],497 and 450
COc1ccccc1N1CCN(C[C@@H](C(=O)NC(C)(C)C)c2ccccc2)CC1.Cl.Cl,Population Apoptotic (%),[1],24% and 42%
same,Population Fragmented Nuclei (%),[1],7% and 4%
same,Population Healthy Nuclei (%),[1],77% and 76%
same,Population Hoechst High Intensity Objects (%),[1],7% and 6%
same,Population Membrane Permeable-Phenotype (%),[1],0%
same,Population Mitochondria Different-Phenotype (%),[1],48% and 77%
same,Population Mitotic Cells (%),[1],75% and 57%
same,Population Normal (%),[1],92% and 93%
same,Population Pyknosed Nuclei (%),[1],14% and 19%
same,Population Tubulin-Different-Phenotype (%),[1],47% and 35%
same,Total Cell Count,[1],434 and 300
same,Population Apoptotic (%),[2],62% and 58%
same,Population Fragmented Nuclei (%),[2],7% and 5%
same,Population Healthy Nuclei (%),[2],69%
same,Population Hoechst High Intensity Objects (%),[2],7% and 16%
same,Population Membrane Permeable-Phenotype (%),[2],0%
same,Population Mitochondria Different-Phenotype (%),[2],88% and 79%
same,Population Mitotic Cells (%),[2],37% and 41%
same,Population Normal (%),[2],92% and 83%
same,Population Pyknosed Nuclei (%),[2],23% and 25%
same,Population Tubulin-Different-Phenotype (%),[2],74% and 59%
same,Total Cell Count,[2],333 and 231
same,Population Apoptotic (%),[3],19% and 34%
same,Population Fragmented Nuclei (%),[3],8% and 11%
same,Population Healthy Nuclei (%),[3],81% and 76%
same,Population Hoechst High Intensity Objects (%),[3],4% and 6%
same,Population Membrane Permeable-Phenotype (%),[3],0%
same,Population Mitochondria Different-Phenotype (%),[3],31% and 54%
same,Population Mitotic Cells (%),[3],80% and 65%
same,Population Normal (%),[3],95% and 93%
same,Population Pyknosed Nuclei (%),[3],9% and 11%
same,Population Tubulin-Different-Phenotype (%),[3],29% and 28%
same,Total Cell Count,[3],563 and 387
same,Population Apoptotic (%),[4],45% and 66%
same,Population Fragmented Nuclei (%),[4],8%
same,Population Healthy Nuclei (%),[4],68% and 76%
same,Population Hoechst High Intensity Objects (%),[4],7% and 14%
same,Population Membrane Permeable-Phenotype (%),[4],0%
same,Population Mitochondria Different-Phenotype (%),[4],77% and 73%
same,Population Mitotic Cells (%),[4],54% and 33%
same,Population Normal (%),[4],92% and 85%
same,Population Pyknosed Nuclei (%),[4],23% and 15%
same,Population Tubulin-Different-Phenotype (%),[4],61% and 48%
same,Total Cell Count,[4],377 and 251
same,Population Apoptotic (%),[5],22% and 38%
same,Population Fragmented Nuclei (%),[5],13% and 10%
same,Population Healthy Nuclei (%),[5],78% and 80%
same,Population Hoechst High Intensity Objects (%),[5],2% and 6%
same,Population Membrane Permeable-Phenotype (%),[5],1% and 0%
same,Population Mitochondria Different-Phenotype (%),[5],19% and 37%
same,Population Mitotic Cells (%),[5],77% and 61%
same,Population Normal (%),[5],97% and 93%
same,Population Pyknosed Nuclei (%),[5],8% and 9%
same,Population Tubulin-Different-Phenotype (%),[5],18% and 20%
same,Total Cell Count,[5],908 and 480
same,Population Apoptotic (%),[6],50% and 62%
same,Population Fragmented Nuclei (%),[6],14% and 10%
same,Population Healthy Nuclei (%),[6],72% and 76%
same,Population Hoechst High Intensity Objects (%),[6],6% and 5%
same,Population Membrane Permeable-Phenotype (%),[6],0%
same,Population Mitochondria Different-Phenotype (%),[6],59% and 58%
same,Population Mitotic Cells (%),[6],49% and 37%
same,Population Normal (%),[6],93% and 94%
same,Population Pyknosed Nuclei (%),[6],13%
same,Population Tubulin-Different-Phenotype (%),[6],44% and 36%
same,Total Cell Count,[6],467 and 375
